# ChEMBL document CHEMBL1132314, “Synthesis and amyloid binding properties of rhenium complexes: preliminary progress toward a reagent for SPECT imaging of Alzheimer's disease brain” (J Med Chem, 1999)
# Legend:
# [1] = Apparent dissociation constant was measured at 110 mM salt
# How it was run: (§1)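 Synthetic Aβ40 fibrils (50 µM total Aβ40 stock, 20 µL added to 180 µL probe solution) were incubated with probe at 2–18 µM final in pH 7.4 10 mM phosphate, with 100 or 0 mM NaCl. Stocks for the Re complexes were in methanol, ≤3 vol % final. The mixture was held 1 h at 25 °C, then fibrils were pelleted by centrifugation.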
# [2] = max value was measured on A-beta-40 fibrils at low salt; how it was run: as §1
# [3] = Apparent dissociation constant was measured at 10 mM salt; how it was run: as §1
# [4] = Bmax value was measured on A-beta-40 fibrils at high salt; how it was run: as §1
# [5] = Partition coefficient (P); settings: octanol/water
compound,measurement,setting,value
Nc1c(/N=N/c2ccc(-c3ccc(/N=N/c4cc(S(=O)(=O)O)c5ccccc5c4N)cc3)cc2)cc(S(=O)(=O)O)c2ccccc12 [CONGO RED],Kd,[1],1500 nM
same,Bmax,[2],0.6
same,Kd,[3],1100 nM
same,Bmax,[4],2.6
same,P,[5],0.16
